Legend:
[1] = Kinetic aqueous solubility of compound in HEPES buffer at pH 7.4 at 500 uM measured after 90 mins by spectrophotometry analysis; assay type: physicochemical
Summary of the method: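 Compound-saturated HEPES buffer (pH 7.4, from DMSO stocks, 500 μM) shaken 90 min at room temperature, filtered, then diluted with an equal volume of acetonitrile.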

[2] = Permeability of the compound at 500 uM after 20 hrs by PAMPA; assay type: ADME
Summary of the method: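 Artificial membrane permeation with 500 μM compound in the donor compartment; after 20 h, receiver wells read by spectrophotometry and % flux derived by normalizing to flux across a blank filter.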

[3] = Microsomal stability in human liver microsomes assessed as intrinsic clearance at 1 uM measured up to 50 mins in presence of NADPH by LC-MS/MS analysis; assay type: ADME, Microsome
Summary of the method: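 Oxidative stability in NADPH-supplemented human liver microsomes; compound at 1 μM, depletion followed by LC–MS/MS for up to 50 min at 37 °C. Intrinsic clearance calculated from half-life, assay volume and microsomal protein amount (μL/min/mg).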

[4] = Stability in human plasma assessed as parent compound remaining at 5 uM measured after 1 hr by LC-MS/MS analysis relative to control; assay type: ADME, cell-free; conditions: read-out: Stability
Summary of the method: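 Compound at 5 μM incubated 1 h at 37 °C in 50% human plasma in PBS; % remaining determined by LC–MS.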

Kinetic_solubility [1] | permeability [2] | CLH [3] | remaining at 1 h, 5 µM [4] | SMILES
392 µM | 40.3% | 69 µL/min/mg | 59.5% | O=C(O)c1ccc(/C=C/c2c(-c3c(Cl)cccc3C(F)(F)F)noc2-c2cc[nH]c2)cc1
421 µM | 50.5% | 68 µL/min/mg | 89.5% | O=C(O)c1ccc(OCc2c(-c3c(Cl)cccc3C(F)(F)F)noc2-c2ccc[nH]2)cc1
436 µM | 40.9% | 57.8 µL/min/mg | 74.2% | O=C(O)c1ccc(OCc2c(-c3c(Cl)cccc3C(F)(F)F)noc2-c2cc[nH]c2)cc1
460 µM | 36.1% | 31.2 µL/min/mg | 79.1% | O=C(O)c1ccc(NCc2c(-c3c(Cl)cccc3C(F)(F)F)noc2-c2cc[nH]c2)cc1

More lines, now with the values behind:

SMILES | Kinetic_solubility [1] | permeability [2] | CLH [3] | remaining at 1 h, 5 µM [4]
O=C(O)c1ccc(OCc2c(-c3c(Cl)cccc3C(F)(F)F)noc2-c2cn[nH]c2)cc1 | 476 µM | 23% | 8.8 µL/min/mg | 100%
O=C(O)c1ccc(-c2nn(C(=O)c3c(Cl)cccc3C(F)(F)F)c3ccccc23)cc1 | 423 µM | 29.7% | 0.4 µL/min/mg | 95.5%
O=C(O)c1ccc(OCc2c(-c3c(Cl)cccc3C(F)(F)F)noc2-c2cc[nH]c2)cc1F | 445 µM | 37.3% | 77 µL/min/mg | 97.1%

Reference: ChEMBL document CHEMBL5131377, “Structure-Activity Relationship Studies of Trisubstituted Isoxazoles as Selective Allosteric Ligands for the Retinoic-Acid-Receptor-Related Orphan Receptor γt” (J Med Chem, 2021)
